Values after ≈ are worked out from the molar mass of the structure shown.
What was measured:
Hepatitis C virus [1] = assay: Antiviral activity against Hepatitis C virus infected human Huh-5-2 cells assessed as inhibition of luciferase activity after 4 days by RNA replicon assay; assay type: functional, organism-based, Hepacivirus hominis; conditions: Huh-5-2, 96 h
In short: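 Huh-5-2 subgenomic HCV replicon cells seeded 5000/well in complete DMEM with 250 µg/mL G418, 24 h at 37 °C (5% CO2). Threefold serial compound dilutions then added in DMEM without G418, 4 days at 37 °C. Replication read as luciferase activity (Steady-Glo). EC50 = concentration giving 50% inhibition of luciferase signal.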

[2] = Cytotoxicity against human Huh-5-2 cells; assay type: cell-based
In short: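 Exponentially growing Huh-5-2 cells treated with compound. CC50 taken as the concentration that inhibits cell proliferation by 50%.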

Hepatitis C virus [3] = assay: Antiviral activity against Hepatitis C virus infected human Huh-9-13 cells assessed as reduction of HCV RNA level after 4 days by RT-PCR; assay type: functional, organism-based, Hepacivirus hominis; conditions: 96 h
In short: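 Huh-9-13 replicon cells seeded 5000/well in complete DMEM with 1,000 µg/mL G418, 24 h at 37 °C. Threefold serial compound dilutions added in DMEM without G418, 4 days at 37 °C. Monolayers PBS-washed, lysed in RLT buffer, replicon RNA measured by quantitative real-time PCR. EC50 = 50% reduction in HCV RNA versus untreated control.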

PaCa = assay: Cytotoxicity against human MIA PaCa cells upto 200 uM by MTT assay; assay type: functional, cell-based
In short: (§1)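 MiaPaCa, Capan-2 and PC-3 cells tested by MTT assay at concentrations up to 200 µM.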

Capan-2 = assay: Cytotoxicity against human Capan2 cells upto 200 uM by MTT assay; assay type: functional, cell-based; in short: as §1
PC-3 = assay: Cytotoxicity against human PC3 cells upto 200 uM by MTT assay; assay type: functional, cell-based; in short: as §1
Huh-5-2 = assay: Cytotoxicity against human Huh-5-2 cells at 50 ug/ml; assay type: cell-based

| SMILES | EC50 (Hepatitis C virus [1]) [µg/mL] | CC50 [2] [µg/mL] | EC50 (Hepatitis C virus [3]) [µg/mL] | Activity (PaCa) | Activity (Capan-2) | Activity (PC-3) | Activity (Huh-5-2) [%] |
| --- | --- | --- | --- | --- | --- | --- | --- |
| COc1ccc(C#Cc2nc(C(N)=O)nn2COCCO)cc1 | > 50 | > 50 | – | – | – | – | – |
| NC(=O)c1nc(C#Cc2ccccc2)n(COCCO)n1 | 18 (≈ 62.9 µM) | > 50 | > 50 | Not toxic | Not toxic | Not toxic | – |
| NC(=O)c1nc(C#CC2(O)CCCCC2)n(COCCO)n1 | > 50 | > 50 | – | – | – | – | – |
| NC(=O)c1nc(C#CCCCCl)n(COCCO)n1 | > 50 | > 50 | – | – | – | – | – |
| NC(=O)c1nc(C#Cc2ccccc2F)n(COCCO)n1 | 20 (≈ 65.7 µM) | > 50 | – | – | – | – | < 80 |
| NC(=O)c1ncn([C@@H]2O[C@H](CO)[C@@H](O)[C@H]2O)n1 [RIBAVIRIN] | 7 (≈ 28.7 µM) | 21 (≈ 86 µM) | – | – | – | – | – |
| CCCCCc1ccc(C#Cc2nc(C(N)=O)nn2COCCO)cc1 | 22 (≈ 61.7 µM) | 25 (≈ 70.1 µM) | – | – | – | – | – |
| NC(=O)c1nc(C#Cc2cccc(F)c2)n(COCCO)n1 | 10 (≈ 32.9 µM) | 29 (≈ 95.3 µM) | – | – | – | – | – |
| NC(=O)c1nc(C#Cc2ccc(F)cc2)n(COCCO)n1 | 22 (≈ 72.3 µM) | > 50 | – | Not toxic | Not toxic | Not toxic | – |
| NC(=O)c1nc(C#CC2(O)CCCC2)n(COCCO)n1 | > 50 | > 50 | – | – | – | – | – |
| Cc1ccc(C#Cc2nc(C(N)=O)nn2COCCO)cc1 | 16 (≈ 53.3 µM) | > 50 | – | – | – | – | < 80 |
| NC(=O)c1nc(C#Cc2ccc(C(F)(F)F)cc2)n(COCCO)n1 | 5 (≈ 14.1 µM) | 20 (≈ 56.5 µM) | – | – | – | – | – |
| NC(=O)c1nc(C#CC2=CCCCC2)n(COCCO)n1 | > 50 | > 50 | – | – | – | – | – |

— ChEMBL document CHEMBL1150316, “Arylethynyltriazole acyclonucleosides inhibit hepatitis C virus replication” (Bioorg Med Chem Lett, 2008)
